KCNK9 inh: KCNK9 potassium channel inhibitors, primary screen, HEK293 cells, thallium flux. Potassium channel subfamily K member 9 (Homo sapiens), Q9NPC2. FluxOR thallium flux fluorescence; stronger effect = lower value. B-score at 10 µM. hit rate 1.2% among 310,000;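 active = ratio B-score over 3 SD below the library mean, with starting fluorescence within 5 SD of its mean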;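 also: negative B-score means less thallium flux so channel inhibition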
Kir21 inh: inhibitors of mouse Kir2.1 inward-rectifier potassium channel; HEK293-Kir2.1, FluxOR thallium flux fluorescence; stronger effect = lower value; Inward rectifier potassium channel 2 (Mus musculus), P35561; B-score at 10 µM; hit rate 0.85% among 310,000;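 active = fluorescence ratio B-score at or below minus 3 SD of library scores, with starting-brightness B-score within 2 SD, cut at about -4.2 in these data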;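 also: channel flux triggered by added potassium and thallium sulfate stimulus; B-score of peak minus minimum fluorescence over baseline after thallium stimulus; more negative B-score means stronger Kir2.1 block with less thallium influx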
KCNK3 inh: human KCNK3 channel inhibitors, primary screen, CHO cells, FluxOR thallium flux, B-score | hit rate 0.84% among 340,000 | B-score at 10 µM | FluxOR fluorescence; stronger effect = lower value | AID 602410, 2012;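 active = B-score under library mean minus 4 SD, starting fluorescence ratio at most library mean plus 5 SD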;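 also: more negative B-score means stronger inhibition of thallium flux through KCNK3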
hERG protect: hERG rescue from dofetilide block, primary screen, cell-based, CHO-hERG, FluxOR thallium flux, dofetilide IC70; Voltage-gated inwardly rectifying potassium channel KCNH2 (Homo sapiens), Q12809; dofetilide IC70 present; activation (rescue from dofetilide block), less the hit threshold, % at 10 µM; hit rate 0.51% among 310,000;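 active = activation above the mean of controls blocked by dofetilide plus 5 SD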;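 also: thallium influx through hERG after potassium depolarization seen as dye fluorescence rise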
KCNQ1 act: potentiators or activators of KCNQ1 channel, primary screen, cell-based, thallium flux, high-throughput; AID 2648, 2010; Potassium voltage-gated channel subfamily KQT member 1 (Homo sapiens), P51787; CHO-K1 KCNQ1, thallium flux FluxOR fluorescence; stronger effect = higher value; hit rate 0.35% among 310,000; B-score at 10 µM;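 active = fluorescence ratio B-score, a plate-corrected score, at least three library SD, with initial intensity B-score within 5 SD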
Target sequence (P51787 whole entry, looked up): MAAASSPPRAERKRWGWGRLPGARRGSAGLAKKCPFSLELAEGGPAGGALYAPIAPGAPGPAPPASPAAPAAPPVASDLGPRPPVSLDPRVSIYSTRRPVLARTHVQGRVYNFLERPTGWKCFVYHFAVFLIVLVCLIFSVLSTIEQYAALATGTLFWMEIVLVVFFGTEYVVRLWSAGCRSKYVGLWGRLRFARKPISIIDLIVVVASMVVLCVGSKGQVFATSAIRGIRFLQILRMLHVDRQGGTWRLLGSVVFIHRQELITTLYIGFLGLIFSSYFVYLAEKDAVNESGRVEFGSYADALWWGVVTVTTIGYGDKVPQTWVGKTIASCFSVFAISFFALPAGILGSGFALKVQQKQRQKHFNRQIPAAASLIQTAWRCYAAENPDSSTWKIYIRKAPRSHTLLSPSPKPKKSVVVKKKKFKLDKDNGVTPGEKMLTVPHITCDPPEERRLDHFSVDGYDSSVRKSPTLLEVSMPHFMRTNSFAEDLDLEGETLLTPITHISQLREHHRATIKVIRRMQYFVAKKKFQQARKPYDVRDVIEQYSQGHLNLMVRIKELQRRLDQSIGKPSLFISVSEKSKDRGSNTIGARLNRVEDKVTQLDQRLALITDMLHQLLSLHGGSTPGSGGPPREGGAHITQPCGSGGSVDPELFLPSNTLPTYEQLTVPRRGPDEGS
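Assay system: CHO-K1 cells stably expressing KCNQ1. Medium: assay buffer for compound exposure, DMSO matched across wells. Timing: 37 °C overnight plating, 90-min dark dye load, 20-min compound pretreatment. Signal: kinetic FluxOR fluorescence, 10 s baseline plus 110 s post-stimulus.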
KCNQ1 block: inhibitors of human KCNQ1 channel, primary screen, cell-based, thallium flux, high-throughput | B-score at 10 µM | AID 2642, 2010 | hit rate 1.3% among 310,000 | CHO-K1 KCNQ1, FluxOR thallium flux fluorescence; stronger effect = higher value;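 active = compounds whose thallium flux B-score, printed positive for inhibition, exceeds three library SD while starting fluorescence stays within three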;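 also: channel opened by potassium depolarization with thallium stimulus after 20 min compound exposure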
Starred values were filed as active, the others as inactive; i = inactive; x = no result shown. Compounds with a hit are over-represented: about 3.7% of the library has one in this group of screens.

SMILES	KCNK9 inh	Kir21 inh	KCNK3 inh	hERG protect	KCNQ1 act	KCNQ1 block
O=C(Oc1cccc2c(O)cccc12)c1ccccc1	i	-5.4*	i	-7	i	i
O=C(Cc1cccs1)Nc1cccc(-c2nc3cc4ccccc4cc3[nH]2)c1	i	0.94	i	-21	i	9*
O=C(NC(=S)Nc1ccccc1N1CCCC1)c1ccc([N+](=O)[O-])cc1	i	-0.11	i	8.1*	8*	i
CCOc1ccc(CN(CCC#N)C(=S)NC(=O)c2ccccc2)cc1	i	0.58	i	-2	11*	i
CCCc1cc(C(=O)Nc2cccc3ccccc23)n(C)n1	i	-1.2	i	-8	i	i
Cc1n[nH]c(C)c1NC(=O)CN1CCN(S(=O)(=O)c2ccc(C(F)(F)F)cc2)CC1	x	x	i	x	x	x
Clc1cccc2sc(N3CCCCC3)nc12	i	1.6	i	-9	i	i
O=C(Nc1cccc(-c2nc3ccccc3s2)c1)c1cc(=O)c2ccccc2o1	i	0.54	i	-36	i	i
CSCCC(NC(=O)COc1ccccc1)C(=O)NCCOc1ccc(C)cc1 (centres undefined)	i	-0.06	i	-4	i	i
O=C(NCC1CC1)[C@]1(C(F)(F)F)C[C@H](CCC2CCCCC2)CCCO1	i	0.86	i	-14	i	i
CCc1noc(C)c1C(=O)Nc1nc2c(C)cc(C)cc2s1	i	0.44	i	-17	i	i
Cc1[nH]c2ccccc2c1/C=N/NC(N)=S	i	-0.04	i	-12	i	i
O=C(O)CSc1nc2ccccc2[nH]1	i	1.1	i	8.4*	i	i
COc1cc(OC)cc(C(=O)NCCC(=O)NCCc2ccc(OC)c(OC)c2)c1	i	0.71	i	-7	i	i
Cc1cccn2c(=O)c3cc(C(=O)N4COCC4(C)C)n(Cc4ccccc4)c3nc12	i	-0.35	i	-15	i	i
CCCC1/C(=N/O)CC(c2ccccc2)NC1c1ccccc1 (centres undefined)	i	-1.2	i	-9	i	i
COc1ccccc1C(CCNCc1ccc(N(C)C)cc1)c1ccc(OC(C)C)cc1 (centres undefined)	i	-4.4*	i	-27	i	10*
CCCc1nc2c(s1)CCc1onc(-c3ccc(Cl)cc3)c1-2	-7.1*	0.47	i	-6	i	i
O=c1c2ccccc2sn1-c1ccccc1	i	-1.4	i	6.5*	i	i
CC(C)N1CCc2c(sc(NC(=O)c3ccc(S(=O)(=O)N4CCc5ccccc54)cc3)c2C(N)=O)C1	i	0.04	i	-25	i	17*
Cc1c(N2C(=O)/C(=C\c3ccccc3O)SC2=S)c(=O)n(-c2ccccc2)n1C	i	-0.59	i	17*	42*	i
COc1ccc(C(CCNCc2ccc(OC(C)C)cc2)c2ccccc2OC)cc1 (centres undefined)	i	-9.9*	i	-20	i	6*
COC(=O)/C(=C\C=C\c1ccccc1)NC(=O)c1ccccc1	i	-1.6	i	-6	i	i
CCOc1ccc(N(C)S(=O)(=O)c2ccc(C)c(C(=O)OCC(=O)c3c[nH]c4ccccc34)c2)cc1	-7.6*	2.2	i	-10	i	i
Cc1ccccc1NC(=S)N1CCCN(Cc2ccc(F)cc2)C1	i	-4.5*	i	-10	i	i
SMILES	KCNK9 inh	Kir21 inh	KCNK3 inh	hERG protect	KCNQ1 act	KCNQ1 block
CC1Cc2ccccc2N1S(=O)(=O)c1cccc(C(=O)N2CCCCC2)c1 (centres undefined)	x	x	i	x	x	x
CCCCCc1ccc(-c2ccc(/C=C/C(N)=O)cc2)nc1	i	1.3	i	-7	i	i
Nc1nc2c(s1)CCc1c-2cnn1-c1ccccc1	i	-4.5*	i	2	i	i
c1ccc(COc2ccc(OCCCCN3CCCCC3)cc2)cc1	i	-4.7*	i	-14	i	i
C=CCc1ccc(OCc2ccc(C(=O)OC)o2)c(OC)c1	i	-1.4	i	-12	i	i
COc1ccc(Br)cc1CN(C)CC(=O)NCCc1ccc(S(N)(=O)=O)cc1	i	-4.7*	i	-5	i	i
COc1ccc(CCn2c(-c3ccc(F)cc3)nc3c(c(=O)c4ccccc4n3C)c2=O)cc1OC	i	0.77	i	-7	i	i
O=C(CCN1CCCCC1)c1ccc2c(c1)OCCO2	i	0.34	i	1	i	i
O=C(CNC(=O)C12CC3CC(CC(C3)C1)C2)OCc1cc(=O)n2cc(Br)ccc2n1	i	-0.45	i	6.1*	i	i
Cc1cc(C)cc(C(=O)Nc2ccc(NC(=O)Cc3ccccc3)cc2)c1	i	0.04	i	6.2*	i	i
COc1ccc(C(=O)N/C(=C\c2cn(C)c3ccccc23)C(=O)N2CCOCC2)cc1	i	1.5	i	-9	i	i
COc1cccc(N2CCN(C(=O)c3cc(-c4ccccc4)nc4c3cnn4C(C)C)CC2)c1	x	x	i	x	x	x
CCOc1ccc(C(=O)Nc2ccc(NC(=S)NC(=O)CC)cc2)cc1Cl	i	-1.8	i	-12	i	i
O=C(/C=C/c1cccc([N+](=O)[O-])c1)NCCSCc1ccc(Cl)cc1Cl	-14*	-0.58	i	-13	i	i
Cc1onc(-c2ccccc2Cl)c1C(=O)Nc1nnc(-c2ccc(Cl)cc2Cl)s1	i	2.7	i	-9	i	8*
O=C(c1ccco1)N1CCN(C(=O)N2c3ccccc3Sc3ccccc32)CC1	i	0.05	i	-11	i	i
CC1(C)CC[C@]2(CO)[C@@H](O)C[C@]3(C)C(=CCC4[C@@]5(C)CC[C@H](O)C(C)(C)C5CC[C@]43C)[C@@H]2C1 (some centres undefined)	i	0.6	x	0	34*	i
CCCN1CCN(C(=S)Nc2ccccc2C(F)(F)F)CC1	i	-1.4	i	-7	i	i

Source: PubChem BioAssay
